Where only a bound is given, the exact number is not on record here.

For the assay, the target named is T1, Polyunsaturated fatty acid 5-lipoxygenase (Rattus norvegicus, UniProt P12527).
T1 sequence (P12527 whole entry): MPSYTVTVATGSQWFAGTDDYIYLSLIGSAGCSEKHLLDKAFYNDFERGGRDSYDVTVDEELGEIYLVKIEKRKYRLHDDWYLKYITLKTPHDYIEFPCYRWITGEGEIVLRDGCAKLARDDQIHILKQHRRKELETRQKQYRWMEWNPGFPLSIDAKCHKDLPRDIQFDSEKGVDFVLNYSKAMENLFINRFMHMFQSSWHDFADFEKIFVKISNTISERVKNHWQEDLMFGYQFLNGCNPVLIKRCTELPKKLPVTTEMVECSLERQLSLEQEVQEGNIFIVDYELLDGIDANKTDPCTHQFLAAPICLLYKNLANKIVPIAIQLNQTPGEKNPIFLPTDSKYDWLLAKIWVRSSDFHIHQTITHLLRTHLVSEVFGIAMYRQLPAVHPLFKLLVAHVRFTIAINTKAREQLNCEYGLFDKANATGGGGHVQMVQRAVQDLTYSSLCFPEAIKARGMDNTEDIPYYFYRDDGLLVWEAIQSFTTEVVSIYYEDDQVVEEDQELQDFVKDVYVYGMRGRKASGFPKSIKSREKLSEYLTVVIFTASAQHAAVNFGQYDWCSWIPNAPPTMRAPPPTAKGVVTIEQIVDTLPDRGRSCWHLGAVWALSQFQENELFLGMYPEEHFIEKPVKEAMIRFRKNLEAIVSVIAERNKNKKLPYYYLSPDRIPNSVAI
The assay is described as follows: Inhibition of 5-lipoxygenase in Wistar rat peritoneal leukocytes. In outline:
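Leukocytes (~85% PMNs) were elicited in male Wistar rats (200-300 g) with ip 6% oyster glycogen and harvested 16-20 h later. Cells at 2.5 × 10^6/mL in complete HBSS were tested in triplicate, preincubated with the sample (in DMSO, or CHCl3 evaporated) for 10 min at 37 °C, then given A23187 for 10 min. Supernatant LTB4 was measured by RIA (3H-LTB4 tracer, rabbit antiserum, 18 h, 4 °C).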

By IC50 is commonly meant the point on the concentration scale where inhibition reaches its midpoint. `C=C1CCCC(C)C(=O)C(=O)[C@@H]2[C@@H]1CC2(C)C` (stereo partly specified) [buddledin B] returned an IC50 greater than 200 µM.
